From article PMC6039301 (Journal of medicinal chemistry, 2017)
“Also recorded” adds a separate entry of the source.

Columns and labels:
[1] = tested on: ER-positive MCF-7 breast cancer cells; experiment: Cell proliferation assay; type: cell-based; conditions: for IC50: Homo sapiens, MCF7, read-out: IC50 antiproliferative activity; for Cell proliferation (CP), percent of vehicle control (antiproliferative efficacy): MCF-7, 3 μM, 6 days, maximum suppression ca. 20%
[2] = tested on: ERα levels in MCF-7 breast cancer cells; experiment: In-cell western assay for ERα level; type: cell-based; conditions: MCF-7, 3 μM, 24 h
In short: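 MCF-7 cells seeded at 3000 cells/well, exposed to test compound at a single 3 μM concentration for 24 h. Cells fixed in 4% formaldehyde, permeabilized with 0.1% Triton X-100, blocked, then probed overnight at 4 °C with rabbit anti-ERα (HC-20). IRDye 800 secondary and Cell Tag 700 were used, with ERα signal normalized to Cell Tag. Reported as percent of vehicle; mean of ≥3 independent experiments.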

ERα levels = experiment: Western blot analysis of ERα; type: cell-based; conditions: 3×10^−6 M, 24 h (Figure 6B)
In short: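 Cells treated 24 h with test compound at 3×10−10, 3×10−8 or 3×10−6 M; E2 (1×10−8 M) and tamoxifen (3×10−6 M) were reference treatments. Whole-cell extracts made with protease and phosphatase inhibitors, separated on 10% SDS-PAGE and transferred to nitrocellulose. Probed for ERα (F10 antibody) and β-actin. Band levels expressed as percent of vehicle.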

[3] = biological target: T1, full-length human estrogen receptor alpha (ERα) (Homo sapiens, UniProt P03372); conditions: cited from earlier work
T1 sequence (P03372 1-595): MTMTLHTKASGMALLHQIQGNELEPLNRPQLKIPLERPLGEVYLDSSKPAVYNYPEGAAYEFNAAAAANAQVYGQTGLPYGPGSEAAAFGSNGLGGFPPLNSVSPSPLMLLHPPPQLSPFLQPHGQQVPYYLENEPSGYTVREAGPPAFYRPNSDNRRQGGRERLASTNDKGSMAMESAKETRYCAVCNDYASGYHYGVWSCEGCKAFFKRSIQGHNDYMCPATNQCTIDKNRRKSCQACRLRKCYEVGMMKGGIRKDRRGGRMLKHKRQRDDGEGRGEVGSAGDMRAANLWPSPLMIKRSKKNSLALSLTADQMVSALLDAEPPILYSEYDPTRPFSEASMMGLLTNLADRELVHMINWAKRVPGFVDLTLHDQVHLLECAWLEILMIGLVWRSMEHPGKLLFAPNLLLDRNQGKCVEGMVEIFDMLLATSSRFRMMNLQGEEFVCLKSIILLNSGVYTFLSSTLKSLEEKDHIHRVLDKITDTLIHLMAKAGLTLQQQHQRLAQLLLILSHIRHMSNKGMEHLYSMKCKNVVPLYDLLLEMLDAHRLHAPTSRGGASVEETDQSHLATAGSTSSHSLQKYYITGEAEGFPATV

SMILES | Cell proliferation (CP), percent of vehicle control (antiproliferative efficacy) [1] | ERα level, percent of vehicle control (ERα downregulating efficacy) [2] | also measured
O=C(O)/C=C/c1ccc(C(=C2C3CC4CC(C3)CC2C4)c2ccc(O)cc2)cc1 [Compound 5, (E)-3-(4-(((1r,3r,5R,7S)-Adamantan-2-ylidene)(4-hydroxyphenyl)methyl)phenyl)acrylic acid] |  |  | IC50 [1]: 31 nM
CCCCCC(=O)/C=C/c1ccc(C(=C2C3CC4CC(C3)CC2C4)c2ccc(O)cc2)cc1 [Compound 6, (E)-1-(4-(((1r,3r,5R,7S)-Adamantan-2-ylidene)(4-hydroxyphenyl)methyl)phenyl)oct-1-en-3-one] | some efficacy | some efficacy | 
COC(=O)/C=C/c1ccc(C(=C2C3CC4CC(C3)CC2C4)c2ccc(O)cc2)cc1 [Compound 7, Methyl (E)-3-(4-(((1r,3r,5R,7S)-Adamantan-2-ylidene)(4-hydroxyphenyl)methyl)phenyl) acrylate] | no anti-proliferative activity |  | 
CCCCOC(=O)/C=C/c1ccc(C(=C2C3CC4CC(C3)CC2C4)c2ccc(O)cc2)cc1 [Compound 9, Butyl (E)-3-(4-(((1r,3r,5R,7S)-Adamantan-2-ylidene)(4-hydroxyphenyl)methyl)phenyl) acrylate] |  | good to very good | 
CC(C)CCCCCOC(=O)/C=C/c1ccc(C(=C2C3CC4CC(C3)CC2C4)c2ccc(O)cc2)cc1 [Compound 10, 6-Methylheptyl (E)-3-(4-(((1r,3r,5R,7S)-Adamantan-2-ylidene)(4-hydroxyphenyl)methyl)phenyl)acrylate] | no anti-proliferative activity | good to very good | 
O=C(/C=C/c1ccc(C(=C2C3CC4CC(C3)CC2C4)c2ccc(O)cc2)cc1)OCCCCO [Compound 13, 4-Hydroxybutyl (E)-3-(4-(((1r,3r,5R,7S)-Adamantan-2-ylidene)(4-hydroxyphenyl)methyl)phenyl)acrylate] |  | good to very good | 
N#C/C=C/c1ccc(C(=C2C3CC4CC(C3)CC2C4)c2ccc(O)cc2)cc1 [Compound 14, (E)-3-(4-(((1r,3r,5R,7S)-Adamantan-2-ylidene)(4-hydroxyphenyl)methyl)phenyl) acrylonitrile] | matching that of vehicle control; also recorded: no anti-proliferative activity | very effective | 
CCCNS(=O)(=O)/C=C/c1ccc(C(=C2C3CC4CC(C3)CC2C4)c2ccc(O)cc2)cc1 [Compound 15, (E)-2-(4-(((1r,3r,5R,7S)-Adamantan-2-ylidene)(4-hydroxyphenyl)methyl)phenyl)-N-propylethene-1-sulfonamide] | only modest | only modest | 
NC(=O)/C=C/c1ccc(C(=C2C3CC4CC(C3)CC2C4)c2ccc(O)cc2)cc1 [Compound 16, (E)-3-(4-(((1r,3r,5R,7S)-Adamantan-2-ylidene)(4-hydroxyphenyl)methyl)phenyl)acrylamide] | Least good | Least good | 
CCCCNC(=O)/C=C/c1ccc(C(=C2C3CC4CC(C3)CC2C4)c2ccc(O)cc2)cc1 [Compound 18, (E)-3-(4-(((1r,3r,5R,7S)-Adamantan-2-ylidene)(4-hydroxyphenyl)methyl)phenyl)-N-butylacrylamide] | good efficacies | good efficacies | 
O=C(/C=C/c1ccc(C(=C2C3CC4CC(C3)CC2C4)c2ccc(O)cc2)cc1)NCCO [Compound 20, (E)-3-(4-(((1r,3r,5R,7S)-Adamantan-2-ylidene)(4-hydroxyphenyl)methyl)phenyl)-N-(2-hydroxyethyl)acrylamide] | impressive efficacies | impressive efficacies | IC50 [1]: 2.4 nM
O=C(/C=C/c1ccc(C(=C2C3CC4CC(C3)CC2C4)c2ccc(O)cc2)cc1)NCCCO [Compound 21, (E)-3-(4-(((1r,3r,5R,7S)-Adamantan-2-ylidene)(4-hydroxyphenyl)methyl)phenyl)-N-(3-hydroxypropyl)acrylamide] | equivalent to that of the parent acid 5; also recorded: comparable to that of fulvestrant | good and similar to that of the parent 5; also recorded: comparable to that of fulvestrant | IC50 [1]: 1.9 nM
O=C(/C=C/c1ccc(C(=C2C3CC4CC(C3)CC2C4)c2ccc(O)cc2)cc1)NCCCCCO [Compound 23, (E)-3-(4-(((1r,3r,5R,7S)-Adamantan-2-ylidene)(4-hydroxyphenyl)methyl)phenyl)-N-(5-hydroxypentyl)acrylamide] | equivalent to that of the parent acid 5 | good and similar to that of the parent 5 | IC50 [1]: 10 nM
NCCNC(=O)/C=C/c1ccc(C(=C2C3CC4CC(C3)CC2C4)c2ccc(O)cc2)cc1 [Compound 24, (E)-3-(4-(((1r,3r,5R,7S)-Adamantan-2-ylidene)(4-hydroxyphenyl)methyl)phenyl)-N-(2-aminoethyl)acrylamide] |  |  | IC50 [1]: 10 nM
NCCCNC(=O)/C=C/c1ccc(C(=C2C3CC4CC(C3)CC2C4)c2ccc(O)cc2)cc1 [Compound 25, (E)-3-(4-(((1r,3r,5R,7S)-Adamantan-2-ylidene)(4-hydroxyphenyl)methyl)phenyl)-N-(3-aminopropyl)acrylamide] |  | good | 
NCCCCNC(=O)/C=C/c1ccc(C(=C2C3CC4CC(C3)CC2C4)c2ccc(O)cc2)cc1 [Compound 26, (E)-3-(4-(((1r,3r,5R,7S)-Adamantan-2-ylidene)(4-hydroxyphenyl)methyl)phenyl)-N-(4-aminobutyl)acrylamide] |  | good | 
O=C(/C=C/c1ccc(C(=C2C3CC4CC(C3)CC2C4)c2ccc(O)cc2)cc1)NCC(F)(F)F [Compound 28, (E)-3-(4-(((1r,3r,5R,7S)-Adamantan-2-ylidene)(4-hydroxyphenyl)methyl)phenyl)-N-(2,2,2-trifluoroethyl)acrylamide] | Least good | Least good | 
CCCCN(C)C(=O)/C=C/c1ccc(C(=C2C3CC4CC(C3)CC2C4)c2ccc(O)cc2)cc1 [Compound 29, (E)-3-(4-(((1r,3r,5R,7S)-Adamantan-2-ylidene)(4-hydroxyphenyl)methyl)phenyl)-N-butyl-N-methylacrylamide] | very poor efficacies | very poor efficacies | 
O=C(/C=C/c1ccc(C(=C2C3CC4CC(C3)CC2C4)c2ccc(O)cc2)cc1)N(CCO)CCO [Compound 31, (E)-3-(4-(((1r,3r,5R,7S)-Adamantan-2-ylidene)(4-hydroxyphenyl)methyl)phenyl)-N,N-bis(2-hydroxyethyl)acrylamide] | relatively unimpressive | relatively unimpressive | 
C[C@]12CC[C@@H]3c4ccc(O)cc4C[C@@H](CCCCCCCCC[S+]([O-])CCCC(F)(F)C(F)(F)F)[C@H]3[C@@H]1CC[C@@H]2O (some centres unmarked) [Fulvestrant, fulvestrant, reference compound] |  | 20% | 
CC/C(=C(\c1ccc(O)cc1)c1ccc(OCCN(C)C)cc1)c1ccccc1 [hydroxytamoxifen, 4-hydroxytamoxifen] |  |  | effect on cellular ERα level (Western blot) (ERα levels): upregulate ERα levels
Oc1ccc(C(=C2C3CC4CC(C3)CC2C4)c2ccc(O)cc2)cc1 [parent bisphenolic adamantyl-core] |  |  | binding affinity for ERα, fold higher than that of estradiol (E2) [3]: ca. 3 fold; Ki ([3]; read-out: Ki for ERα, corresponds to the affinity relative to E2): 0.07 nM
